Reference: ChEMBL document CHEMBL1153795, “Aromatic cyclic peroxides and related keto-compounds from the Plakortis sp. component of a sponge consortium” (2009)
≈ marks a conversion by molar mass, not a printed value. Calls of active or inactive are those of the source. The rule behind the calls is not given here.

Experiments:
Escherichia coli = assay: Antibacterial activity against Escherichia coli after 24 hrs by broth macridilution method; assay type: functional, organism-based
In short: (§1)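 Broth macrodilution in LB medium (10 g/L Bactotryptone, 5 g/L Bactoyeast, 10 g/L NaCl, pH 7.5). Inoculum was set to 0.5 McFarland (2 × 10^8 cfu/mL) at 530 nm, then diluted 1:4000 to 50 000 cfu/mL. Tubes held eleven 2-fold dilutions (512–[…] µg/mL final) and were incubated 24 h at 37 °C. MIC90 was taken as the lowest concentration with no visible growth.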

Staphylococcus aureus = assay: Antibacterial activity against Staphylococcus aureus after 24 hrs by broth macridilution method; assay type: functional; in short: as §1
Candida albicans = assay: Antifungal activity against Candida albicans after 24 hrs by broth macridilution method; assay type: functional, organism-based

Row | Compound | Activity (Escherichia coli) | MIC (Staphylococcus aureus) [µg/mL] | Activity (Candida albicans)
1 | CC(CCCCCCCCc1ccccc1)C[C@@]1(C)C[C@@H](C)[C@@](C)(O)OO1 (stereo partly specified) | inactive | 64 (≈ 170 µM) | inactive
2 | COC(=O)C[C@]1(O)OO[C@@](C)(C/C(C)=C/C=C/Cc2ccccc2)C[C@H]1C | inactive | – | inactive
3 | CC(=O)CC(C)CCCCCC/C=C/c1ccccc1 (stereo unspecified) | inactive | – | inactive
4 | CC(CCCCCC/C=C/c1ccccc1)C[C@@]1(C)C[C@@H](C)[C@@](C)(O)OO1 (stereo partly specified) | inactive | – | inactive
5 | CC(=O)CC(C)CCCCCCCCc1ccccc1 (stereo unspecified) | inactive | – | inactive
